Screens (PubChem)
Runt-CBFb FRET = blocks binding of human RUNX1 Runt domain to CBFb | Q01196+Q13951 | Cerulean-Runt/Venus-CBFb FRET ratio 530/480, 1 h | inhibition, % at 20 µM | 0.46% of 220,000 active | AID 1496;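 active = inhibition over about 50% at 20 µM in the single-dose screen, limit read from the data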
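Measured by: fluorescence energy transfer, 422 nm excitation, 530/480 nm emission; test system: Cerulean-tagged RUNX1 Runt domain (FRET donor) fusion protein; buffer or medium: Tris pH 7.5 buffer with BSA; compound: one dose, 20 µM compound, 1% DMSO; times: two 1 h room-temperature incubations shielded from light; benchmarks: unlabeled CBFb 5 µM, positive control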
p-CIP stab down = lowers stability of the mouse p/CIP coactivator protein; Q05BA5; F442A p/CIP-EGFP cells, EGFP fluorescence, 16 h; decrease of EGFP signal, % at 10 µM; 0.01% of 290,000 active;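 active = EGFP signal decrease of at least 30% at 10 µM or well 3 SD below plate mean, unless failing retest; inactive = the rest, including hits failing retest or dose response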
Runt-SMMHC FRET = blocks binding of human RUNX1 Runt domain to CBFb-SMMHC; 0.74% of 220,000 active; Cerulean-Runt/Venus-CBFb-SMMHC FRET ratio 530/480, 1 h; inhibition, % at 20 µM;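 active = mean inhibition across duplicate retests at 20 µM reaching about 50%, limit read from the data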;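 also: inhibitors lower the FRET ratio by blocking Runt binding to CBFb-SMMHC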
Pemphigus Ab inh = human desmoglein-3 autoantibody binding inhibition; P32926; DSG3-coupled beads, scFv-anti-DSG3-GFP binding, flow cytometry; active compounds read low; binding (percent of control), % at 10 µM; 0.48% of 310,000 active;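 active = binding more than 3 SD below its plate's average and above zero; inconclusive = below that plate limit but binding exactly zero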;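 also: hits lower antibody fragment binding to DSG3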
RanGTP-Impb inh = inhibitors of RanGTP-importin-beta interaction, primary screen, biochemical, FRET, CFP-Ran, YFP-importin-beta, homogeneous. inhibition, % (concentration not given with the values). AID 2216. 1.1% of 300,000 active. cell-free CFP-Ran/YFP-importin-beta FRET ratio;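 active = more than half of the replicate wells show a fall in the fluorescence ratio signal beyond about 16%, limit read from the data, passing the limit was not always enough; inconclusive = exactly half of the replicate wells pass the set limit; inactive = fewer than half of replicates pass the limit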
Hck-Nef inh = inhibitors of human Hck kinase activated by Nef; P08631; Recombinant Hck-YEEI plus Nef, Z-Lyte FRET kinase assay; inhibition, % at 20 µM; 0.68% of 220,000 active;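 active = Hck-Nef kinase inhibition above about 50%, limit read from the data; inactive = inhibition below that limit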
Target sequence (P08631 whole entry, looked up): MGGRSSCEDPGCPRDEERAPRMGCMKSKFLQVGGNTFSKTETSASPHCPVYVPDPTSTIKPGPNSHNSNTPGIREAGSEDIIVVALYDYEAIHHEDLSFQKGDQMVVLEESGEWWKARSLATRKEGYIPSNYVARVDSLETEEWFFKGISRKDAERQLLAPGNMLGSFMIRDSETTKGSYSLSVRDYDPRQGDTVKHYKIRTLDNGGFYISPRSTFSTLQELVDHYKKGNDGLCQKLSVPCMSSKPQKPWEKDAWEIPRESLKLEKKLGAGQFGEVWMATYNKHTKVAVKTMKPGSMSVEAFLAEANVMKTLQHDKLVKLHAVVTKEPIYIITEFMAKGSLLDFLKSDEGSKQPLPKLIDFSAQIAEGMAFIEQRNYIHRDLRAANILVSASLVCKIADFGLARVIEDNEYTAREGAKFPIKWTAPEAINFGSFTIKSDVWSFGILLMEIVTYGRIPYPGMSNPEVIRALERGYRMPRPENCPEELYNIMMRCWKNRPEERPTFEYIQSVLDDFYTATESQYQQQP
Hits are given with their value; 0 = inactive; ? = inconclusive; - = no result given. Compounds with a hit are over-represented: about 2.1% of the library has one in this group of screens.

SMILES	Runt-CBFb FRET	p-CIP stab down	Runt-SMMHC FRET	Pemphigus Ab inh	RanGTP-Impb inh	Hck-Nef inh
Cc1ccn(C(=O)c2ccc(NC(=O)C3CC3)cc2)n1	0	0	0	74	?	0
O=C(Nc1ccc2c(c1)C(=O)N(c1ccccc1)C2=O)c1cccs1	0	0	0	86.6	0	0
O=C(COC(=O)CCc1nc2ccccc2c(=O)[nH]1)Nc1ccccc1	-	-	-	0	-	-
CC(=O)Nc1c2c(nn1-c1ccccc1C)CS(=O)(=O)C2	-	0	-	0	0	-
CC1=NOC(=O)/C1=C\c1ccc(-c2cccc(Cl)c2)o1	0	0	55.4	0	0	0
CCCOC1CCCN(Cc2nc(-c3ccc(C(=O)OC)cc3)no2)C1 (configuration not stated)	0	0	0	0	0	0
CS(=O)(=O)Nc1ccccc1C(=O)Nc1ccccc1Cl	0	0	0	66	0	0
Cc1nn(C)cc1S(=O)(=O)Nc1ccccc1Br	-	0	-	0	-	-
CCOC(=O)c1c(NC(=O)CSc2nnc(-c3c[nH]c4ccccc34)n2CCOC)sc2c1CCCC2	0	0	0	0	0	0
CN1C(=O)/C(=C/c2coc3ccc(O)cc3c2=O)SC1=S	0	0	0	0	?	0
COc1ccc(C2=NOC(C(=O)Nc3ccc(C(C)=O)cc3)C2)cc1OC (configuration not stated)	0	0	0	0	0	0
CC[C@]12C(=O)N(C)C[C@H]([C@@H]3C(=O)N(C)C(=O)[C@@H]31)N2C(=O)c1ccc(C(C)(C)C)cc1	-	-	-	0	-	-
CCNC(=O)CP(=O)(c1ccccc1)c1ccccc1	0	0	0	73	0	0
COc1ccc(OCC(=O)NNC(=O)c2cccc(O)c2)cc1	0	0	0	0	0	0
O=c1c(O)c(-c2cccs2)oc2ccccc12	0	0	79	-	93	0
O=C(CCNS(=O)(=O)c1cccc2nsnc12)NCc1ccccc1	-	0	-	0	0	-
COc1ccc(C2=NOC(C(=O)Nc3cccc(O)c3)C2)cc1 (configuration not stated)	-	0	-	82.1	0	-
Cc1cc(C)c2nc(N3CCCN(C(=O)c4cnccn4)CC3)c(C#N)cc2c1	0	0	0	0	38.8	0
CCCCn1c(NC(=O)c2ccc(F)cc2)c(C#N)c2nc3ccccc3nc21	-	-	-	-	17.6	-
CNC(=S)Nc1cccc(C(C)=O)c1	0	0	0	0	0	72.6
CN(C)c1nc(N)ncc1-c1ccc(Oc2ccccc2)cc1	-	0	-	79	0	-
CCSc1ccc(-c2nn(-c3ccccc3)cc2/C=C(/C#N)C(=O)NC)cc1	0	0	60	0	-	0
O=C(O)CCCNC(=O)OCc1ccccc1	0	0	0	-	0	0
Cc1cc(NS(=O)(=O)c2ccc(NC(=O)c3cc4c(=O)n5ccccc5nc4s3)cc2)nc(C)n1	0	0	74	0	0	0
COC(=O)c1c(N)n(-c2ccc(N3CCOCC3)cc2)c2nc3ccccc3nc12	0	0	0	-	-	-
SMILES	Runt-CBFb FRET	p-CIP stab down	Runt-SMMHC FRET	Pemphigus Ab inh	RanGTP-Impb inh	Hck-Nef inh
CCOC(=O)C1=C(CSc2nc3c(cc2C#N)CN(C)CC3)OC(N)=C(C#N)C1c1ccncc1 (configuration not stated)	0	0	74	0	21	0
CN1CCc2c(sc(NC(=O)c3cc(Cl)sc3Cl)c2C(N)=O)C1	-	0	-	-	147	-
CS(=O)(=O)N1CCN(c2ccc([N+](=O)[O-])c(NCc3ccccc3)c2)CC1	0	0	0	-	0	0
Cc1ccc2c(c1)C(=O)CCN2	0	0	0	0	?	0
O=C(Nc1cccc(C(F)(F)F)c1)c1cc2c(s1)-c1ccccc1OC2	0	0	87	0	41	0
CCNC(=O)/C(C#N)=C/c1c(N2CCN(c3ccccc3)CC2)nc2c(C)cccn2c1=O	-	0	-	0	20	-
O=c1[nH]c2ccccc2c(O)c1-[n+]1ccccc1	0	0	0	0	0	0
COc1ccccc1OCC(=O)n1cc(C(=O)c2cc(Cl)cc(Cl)c2O)cn1	0	0	0	0	0	0
Cc1ccc(S(=O)(=O)N2CCCC2CNC(=O)C(=O)NC2CCCC2)cc1 (configuration not stated)	-	-	-	0	0	-
Cc1ccccc1-c1nc(-c2ccc(NC(=O)c3ccc4c(c3)OCO4)cc2)no1	0	0	0	0	0	0
CCN1C(=NCCc2cccs2)N[C@@H](c2cccs2)C(C(=O)OC)=C1C	-	0	-	0	31	-
CS(=O)(=O)Nc1ccc(-c2cc(/C=C3\SC(N)=NC3=O)c[nH]c2=O)cc1	-	0	-	0	0	-
Cc1cc2c3c(ccc(C)c3n1)N=CN2c1ccccc1	65	0	60	0	92	0
N=c1c(C(=O)NC2CCCC2)cc2c(=O)n3ccccc3nc2n1CCN1CCOCC1	99.2	0	76.9	0	99.1	0
CC(C)(C)NS(=O)(=O)c1ccc(CCC(=O)Nc2ccc3c(c2)OCO3)cc1	0	0	0	-0.5	0	0
Cc1cccc2cc(C#N)c(NCCNS(=O)(=O)c3ccccc3)nc12	0	0	58	0	0	0
CCOCCCn1c(=NC(C)=O)c(C(=O)OCC)cc2c(=O)n3ccccc3nc21	52	0	63	0	77	119
O=C1N/C(=C/c2ccc(N3CCOCC3)o2)C(=O)N1c1ccccc1	0	0	0	0	-	0
N=c1c(C(=O)NCC2CCCO2)cc2c(=O)n3ccccc3nc2n1C1CCCCC1 (configuration not stated)	-	0	-	0	0	-
CC1(C)CC(=O)C=C(Nc2cccc(C(F)(F)F)c2)C1	-	-	-	0	?	-
COc1ccc(-c2cc(=O)n(-c3nc4ccccc4[nH]3)[nH]2)cc1	0	0	0	0	56	0
CCOC(=O)c1ccc(N/C=C/C(=O)c2ccccc2)cc1	0	0	0	0	0	0
Cc1ccc(-n2c(C)cc(/C=N/NC(=O)Cn3c4ccccc4c(=O)c4ccccc43)c2C)cc1	106	0	-	0	-	0
C=C1c2ccc(C)cc2NC(=O)N1c1ccccc1	0	0	0	-	0	0
Cc1ccc(NC(=O)Nc2ccc3c(c2)OCO3)nc1	0	0	0	6.9	0	0
SMILES	Runt-CBFb FRET	p-CIP stab down	Runt-SMMHC FRET	Pemphigus Ab inh	RanGTP-Impb inh	Hck-Nef inh
O=C(c1cc2cc(Cl)ccc2[nH]1)N1CCN(Cc2ccc3c(c2)OCO3)CC1	-	0	-	0	0	-
O=C(N/N=C/c1ccc(F)cc1)c1cc(-c2ccco2)nc2ccccc12	0	0	0	27.8	0	0
O=C(COC(=O)/C=C/c1ccc([N+](=O)[O-])cc1)Nc1ccc2[nH]c(=O)[nH]c2c1	-	-	-	0	-	-
CCC(C)(C)NC(=O)C(c1cccc(OC)c1)N(C(=O)CNC(=O)c1cccs1)c1cccnc1 (configuration not stated)	-	0	-	0	0	-
CCOC(=O)c1c(-c2ccccc2)oc2ccc(OCC(O)CN(C)C)cc12 (configuration not stated)	-	0	-	-	0	-
COc1cccc(NCc2cc(=O)oc3cc(C)c(C(C)C)cc23)c1	-	0	-	0	0	-
CCCC(=O)Nc1nn(C)c2nc3ccc(C)cc3cc12	-	0	-	0	?	-
CCOc1ccc(S(=O)(=O)N(C)CC(=O)N2CCN(CC)CC2)cc1	-	0	-	-	?	-
